Reference: ChEMBL document CHEMBL4732095, “Novel naphthylamide derivatives as dual-target antifungal inhibitors: Design, synthesis and biological evaluation” (Eur J Med Chem, 2021)
pIC50: −log10 of the molar value. Activity calls are given as the source filed them. The rule behind the calls is not given here.

Assays:
Candida albicans [1] = assay: Antifungal activity against Candida albicans ATCC 10231 assessed as inhibition of microbial growth by NCCLS protocol based method; type: functional
In short: (§1)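 Broth MIC50 determined following NCCLS guidelines in Sabouraud medium, with fungal suspension in 24-well format. Compound tested at 0.0625, 0.125, 0.5, 1, 2, 4, 8 and 16 μg/mL. Plates cultured statically at 35 °C. MIC50 is the lowest concentration giving 50% growth inhibition. Naftifine and fluconazole served as positive controls.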

Nakaseomyces glabratus = assay: Antifungal activity against Candida glabrata ATCC 0001 assessed as inhibition of microbial growth by NCCLS protocol based method; type: functional; in short: as §1
Pichia kudriavzevii = assay: Antifungal activity against Candida krusei ATCC 6258 assessed as inhibition of microbial growth by NCCLS protocol based method; type: functional; in short: as §1
Candida tropicalis = assay: Antifungal activity against Candida tropicalis ATCC 1369 assessed as inhibition of microbial growth by NCCLS protocol based method; type: functional; in short: as §1
Aspergillus fumigatus = assay: Antifungal activity against Aspergillus fumigatus KM8001 assessed as inhibition of microbial growth by NCCLS protocol based method; type: functional; in short: as §1
Candida albicans [2] = assay: Antifungal activity against fluconazole-resistant Candida albicans 17# assessed as inhibition of microbial growth by NCCLS protocol based method; type: functional
Candida albicans [3] = assay: Antifungal activity against fluconazole-resistant Candida albicans CaR assessed as inhibition of microbial growth by NCCLS protocol based method; type: functional
Candida albicans [4] = assay: Antifungal activity against fluconazole-resistant Candida albicans 632 assessed as inhibition of microbial growth by NCCLS protocol based method; type: functional
Candida albicans [5] = assay: Antifungal activity against fluconazole-resistant Candida albicans 901 assessed as inhibition of microbial growth by NCCLS protocol based method; type: functional
Candida albicans [6] = assay: Antifungal activity against fluconazole-resistant Candida albicans 904 assessed as inhibition of microbial growth by NCCLS protocol based method; type: functional
Candida albicans [7] = assay: Antifungal activity against Candida albicans ATCC SC5314 assessed as decrease in fungal cell density at 10 nM/mL by polarizing microscopy; type: functional, organism-based; details: dose 10.0 nmol/ml
In short: (§2)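 C. albicans ATCC SC5314 observed by polarizing microscopy over treatment time. Untreated, fluconazole- and naftifine-treated control groups were included. Cell density, dividing cells and cell fracture were assessed, with cell counts taken per field.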

Candida albicans [8] = assay: Antifungal activity against Candida albicans ATCC SC5314 assessed as reduction in cell division at 10 nM/mL by polarizing microscopy; type: functional, organism-based; details: dose 10.0 nmol/ml; in short: as §2
Candida albicans [9] = assay: Antifungal activity against Candida albicans ATCC SC5314 assessed as induction of cell fracture at 10 nM/mL by polarizing microscopy; type: functional, organism-based; details: dose 10.0 nmol/ml; in short: as §2
[10] = molecular target: T1, Lanosterol 14-alpha demethylase (Candida albicans (strain SC5314 / ATCC MYA-2876) (Yeast), UniProt P10613); assay: Inhibition of CYP51 in Candida albicans ATCC SC5314 assessed as ergosterol level at 0.125 ug/ml incubated for 48 hrs by LC/MS analysis (reference value: 95.1 %); parameters: scale not given: the % may be the effect or the level left; details: candida albicans sc5314, 48 h, at 0.125 µg/mL
T1 sequence (P10613 whole entry): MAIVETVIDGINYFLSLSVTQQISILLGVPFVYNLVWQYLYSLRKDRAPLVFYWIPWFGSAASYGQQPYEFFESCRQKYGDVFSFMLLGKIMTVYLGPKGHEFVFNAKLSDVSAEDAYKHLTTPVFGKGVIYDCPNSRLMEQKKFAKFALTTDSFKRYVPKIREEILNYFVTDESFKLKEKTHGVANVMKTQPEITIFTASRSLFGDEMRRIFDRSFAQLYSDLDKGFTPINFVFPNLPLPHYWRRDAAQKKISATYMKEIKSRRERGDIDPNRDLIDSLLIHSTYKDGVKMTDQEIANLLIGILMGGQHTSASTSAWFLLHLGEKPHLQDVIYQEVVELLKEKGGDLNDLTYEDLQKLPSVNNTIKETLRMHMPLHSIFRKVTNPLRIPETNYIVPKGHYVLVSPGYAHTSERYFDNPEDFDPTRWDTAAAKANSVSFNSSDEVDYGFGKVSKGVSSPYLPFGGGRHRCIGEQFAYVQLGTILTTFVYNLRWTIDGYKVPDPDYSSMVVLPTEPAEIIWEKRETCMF
In short: (§3)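 C. albicans ATCC SC5314 cells exposed to drug at 0.125, 0.5 or 4 μg/mL for 48 h, alongside an untreated control. Sterols were extracted and analysed by LC-MS. Ergosterol, squalene, lanosterol, eburicol and unknown sterols are each given as % of total sterols, calculated from the peak area ratio of each component.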

[11] = molecular target: T1, Lanosterol 14-alpha demethylase; assay: Inhibition of CYP51 in Candida albicans ATCC SC5314 assessed as ergosterol level at 0.5 ug/ml incubated for 48 hrs by LC/MS analysis (reference value: 95.1 %); parameters: scale not given: the % may be the effect or the level left; details: candida albicans sc5314, 48 h, at 0.5 µg/mL
In short: (§4)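 C. albicans SC5314 cells exposed to compound (0.125, 0.5 or 4 μg/mL) for 48 h alongside untreated and naftifine/fluconazole-treated groups; sterol fraction analysed by LC-MS; each component expressed as percent of total sterols from peak area ratios.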

[12] = molecular target: T1, Lanosterol 14-alpha demethylase; assay: Inhibition of CYP51 in Candida albicans ATCC SC5314 assessed as ergosterol level at 4 ug/ml incubated for 48 hrs by LC/MS analysis (reference value: 95.1 %); parameters: scale not given: the % may be the effect or the level left; details: candida albicans sc5314, 48 h, at 4 µg/mL; in short: as §4
[13] = molecular target: T1, Lanosterol 14-alpha demethylase; assay: Inhibition of CYP51 in Candida albicans ATCC SC5314 assessed as squalene level at 4 ug/ml incubated for 48 hrs by LC/MS analysis; parameters: scale not given: the % may be the effect or the level left; details: candida albicans sc5314, 48 h, at 4 µg/mL; in short: as §4
[14] = molecular target: T1, Lanosterol 14-alpha demethylase; assay: Inhibition of CYP51 in Candida albicans ATCC SC5314 assessed as lanosterol level at 0.125 ug/ml incubated for 48 hrs by LC/MS analysis; parameters: scale not given: the % may be the effect or the level left; details: candida albicans sc5314, 48 h, at 0.125 µg/mL; in short: as §3
[15] = molecular target: T1, Lanosterol 14-alpha demethylase; assay: Inhibition of CYP51 in Candida albicans ATCC SC5314 assessed as lanosterol level at 0.5 ug/ml incubated for 48 hrs by LC/MS analysis; parameters: scale not given: the % may be the effect or the level left; details: candida albicans sc5314, 48 h, at 0.5 µg/mL; in short: as §4
[16] = molecular target: T1, Lanosterol 14-alpha demethylase; assay: Inhibition of CYP51 in Candida albicans ATCC SC5314 assessed as lanosterol level at 4 ug/ml incubated for 48 hrs by LC/MS analysis; parameters: scale not given: the % may be the effect or the level left; details: candida albicans sc5314, 48 h, at 4 µg/mL; in short: as §4
[17] = molecular target: T1, Lanosterol 14-alpha demethylase; assay: Inhibition of CYP51 in Candida albicans ATCC SC5314 assessed as eburicol level at 0.125 ug/ml incubated for 48 hrs by LC/MS analysis (reference value: 1.4 %); parameters: scale not given: the % may be the effect or the level left; details: candida albicans sc5314, 48 h, at 0.125 µg/mL; in short: as §3
[18] = molecular target: T1, Lanosterol 14-alpha demethylase; assay: Inhibition of CYP51 in Candida albicans ATCC SC5314 assessed as eburicol level at 0.5 ug/ml incubated for 48 hrs by LC/MS analysis (reference value: 1.4 %); parameters: scale not given: the % may be the effect or the level left; details: candida albicans sc5314, 48 h, at 0.5 µg/mL; in short: as §4
[19] = molecular target: T1, Lanosterol 14-alpha demethylase; assay: Inhibition of CYP51 in Candida albicans ATCC SC5314 assessed as eburicol level at 4 ug/ml incubated for 48 hrs by LC/MS analysis (reference value: 1.4 %); parameters: scale not given: the % may be the effect or the level left; details: candida albicans sc5314, 48 h, at 4 µg/mL; in short: as §4
[20] = molecular target: T1, Lanosterol 14-alpha demethylase; assay: Inhibition of CYP51 in Candida albicans ATCC SC5314 assessed as unknown sterol level at 0.125 ug/ml incubated for 48 hrs by LC/MS analysis; parameters: scale not given: the % may be the effect or the level left; details: candida albicans sc5314, 48 h, at 0.125 µg/mL; in short: as §3
[21] = molecular target: T1, Lanosterol 14-alpha demethylase; assay: Inhibition of CYP51 in Candida albicans ATCC SC5314 assessed as unknown sterol level at 0.5 ug/ml incubated for 48 hrs by LC/MS analysis; parameters: scale not given: the % may be the effect or the level left; details: candida albicans sc5314, 48 h, at 0.5 µg/mL; in short: as §4
[22] = molecular target: T1, Lanosterol 14-alpha demethylase; assay: Inhibition of CYP51 in Candida albicans ATCC SC5314 assessed as unknown sterol level at 4 ug/ml incubated for 48 hrs by LC/MS analysis; parameters: scale not given: the % may be the effect or the level left; details: candida albicans sc5314, 48 h, at 4 µg/mL; in short: as §4
[23] = molecular target: T1, Lanosterol 14-alpha demethylase; assay: Inhibition of Candida albicans ATCC SC5314 CYP51 incubated for 30 mins by HPLC method

For `OC(Cn1cncn1)(Cn1cncn1)c1ccc(F)cc1F` [FLUCONAZOLE], which MIC50 (Candida albicans [1]) is on record?
Its MIC50 is 0.25 mg/L.

What about the MIC50 (Nakaseomyces glabratus) of the same compound?
The MIC50 was 0.25 mg/L.

And the MIC50 (Pichia kudriavzevii)?
Its MIC50 is 1 mg/L.

And the MIC50 (Candida tropicalis)?
The MIC50 was 0.25 mg/L.

And the MIC50 (Aspergillus fumigatus)?
Its MIC50 is greater than 16 mg/L.

And the MIC50 (Candida albicans [2])?
The MIC50 was 8 mg/L.

What about the MIC50 (Candida albicans [3]) of the same compound?
The MIC50 was greater than 16 mg/L.

What about the MIC50 (Candida albicans [4]) of the same compound?
The MIC50 was 8 mg/L.

And the MIC50 (Candida albicans [5])?
Its MIC50 is greater than 16 mg/L.

What about the MIC50 (Candida albicans [6]) of the same compound?
The MIC50 was 8 mg/L.

And the Activity (Candida albicans [7])?
Its Activity is “Active”.

What about the Activity (Candida albicans [8]) of the same compound?
The Activity was “Active”.

What about the Activity (Candida albicans [9]) of the same compound?
The Activity was “Active”.

And the Activity [10]?
Its Activity is 78.5%.

What about the Activity [11] of the same compound?
The Activity was 43.9%.

And the Activity [12]?
Its Activity is 12.7%.

What about the Activity [13] of the same compound?
The Activity was 1.3%.

And the Activity [14]?
Its Activity is 5.1%.

What about the Activity [15] of the same compound?
The Activity was 8.9%.

What about the Activity [16] of the same compound?
Its Activity is 16.3%.

And the Activity [17]?
Its Activity is 12.8%.

And the Activity [18]?
The Activity was 42.5%.

What about the Activity [19] of the same compound?
Its Activity is 64.5%.

And the Activity [20]?
Its Activity is 3.6%.

What about the Activity [21] of the same compound?
Its Activity is 4.7%.

And the Activity [22]?
The Activity was 5.2%.

And the pIC50 [23]?
The pIC50 was 6.94.
